Measurements taken from ChEMBL document CHEMBL1158804, “Lupane triterpenoids from Maytenus species” (J Nat Prod, 2005).
Values after ≈ are worked out from the molar mass of the structure shown. Active and inactive are the calls of the source. The rule behind the calls is not given here.

Legend:
Bacillus subtilis [1] = test: Antibacterial activity against Bacillus subtilis CECT 39 by broth microdilution method; format: functional
How it was run: (§1)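 Compounds are dissolved in DMSO. The minimal inhibitory concentration is estimated by broth microdilution.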

Bacillus cereus [2] = test: Antibacterial activity against Bacillus cereus CECT 496 by broth microdilution method; format: functional; how it was run: as §1
Bacillus pumilus [3] = test: Antibacterial activity against Bacillus pumilus CECT 29 by broth microdilution method; format: functional; how it was run: as §1
HeLa = test: Cytotoxicity against human HeLa cells after 48 hrs by MTT assay; format: functional, cell-based
How it was run: (§2)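 Monolayers are cultured in DMEM with 5% fetal calf serum and 1% penicillin-streptomycin at 37 °C, 5% CO2 and 90% humidity. Exponentially growing cells (2 × 10^4 cells/well) are exposed to a range of compound concentrations for 48 h at 37 °C. Viability is read by colorimetric MTT reduction.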

HEp-2 = test: Cytotoxicity against human Hep2 cells after 48 hrs by MTT assay; format: functional, cell-based; settings: HEp-2, 48 h; how it was run: as §2
Vero = test: Cytotoxicity against african green monkey Vero cells after 48 hrs by MTT assay; format: cell-based; settings: Chlorocebus sabaeus; how it was run: as §2
Staphylococcus aureus = test: Antibacterial activity against Staphylococcus aureus ATCC 6538 up to 40 ug/mL by broth microdilution method; format: functional, organism-based; how it was run: as §1
[4] = system: Staphylococcus epidermidis; test: Antibacterial activity against Staphylococcus epidermidis CECT 232 up to 40 ug/mL by broth microdilution method; format: functional, organism-based; how it was run: as §1
[5] = system: Staphylococcus saprophyticus; test: Antibacterial activity against Staphylococcus saprophyticus CECT 235 up to 40 ug/mL by broth microdilution method; format: functional, organism-based; how it was run: as §1
Enterococcus faecalis = test: Antibacterial activity against Enterococcus faecalis CECT 795 up to 40 ug/mL by broth microdilution method; format: functional, organism-based; how it was run: as §1
Bacillus subtilis [6] = test: Antibacterial activity against Bacillus subtilis CECT 39 up to 40 ug/mL by broth microdilution method; format: functional, organism-based; how it was run: as §1
Bacillus cereus [7] = test: Antibacterial activity against Bacillus cereus CECT 496 up to 40 ug/mL by broth microdilution method; format: functional, organism-based; how it was run: as §1
Bacillus pumilus [8] = test: Antibacterial activity against Bacillus pumilus CECT 29 up to 40 ug/mL by broth microdilution method; format: functional, organism-based; how it was run: as §1
Priestia megaterium = test: Antibacterial activity against Bacillus megaterium CECT 44 up to 40 ug/mL by broth microdilution method; format: functional, organism-based; how it was run: as §1
[9] = system: Mycolicibacterium smegmatis; test: Antibacterial activity against Mycobacterium smegmatis CECT 3032 up to 40 ug/mL by broth microdilution method; format: functional, organism-based; how it was run: as §1
Escherichia coli = test: Antibacterial activity against Escherichia coli CECT 99 up to 40 ug/mL by broth microdilution method; format: functional, organism-based; how it was run: as §1
Proteus mirabilis = test: Antibacterial activity against Proteus mirabilis CECT170 up to 40 ug/mL by broth microdilution method; format: functional, organism-based; how it was run: as §1
Salmonella = test: Antibacterial activity against Salmonella sp. CECT 456 up to 40 ug/mL by broth microdilution method; format: functional, organism-based; how it was run: as §1
Pseudomonas aeruginosa = test: Antibacterial activity against Pseudomonas aeruginosa AK 958 up to 40 ug/mL by broth microdilution method; format: functional, organism-based; how it was run: as §1
Candida albicans = test: Antifungal activity against Candida albicans UBC1 up to 40 ug/mL by broth microdilution method; format: functional, organism-based
How it was run: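 The yeast is grown on Sabouraud agar at 37 °C. Compounds are dissolved in DMSO, and the minimal inhibitory concentration is estimated by broth microdilution.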

| SMILES | MIC (Bacillus subtilis [1]) [µg/mL] | MIC (Bacillus cereus [2]) [µg/mL] | MIC (Bacillus pumilus [3]) [µg/mL] | IC50 (HeLa) [µg/mL] | IC50 (HEp-2) [µg/mL] | IC50 (Vero) [µg/mL] | Activity (Staphylococcus aureus) | Activity [4] | Activity [5] | Activity (Enterococcus faecalis) | Activity (Bacillus subtilis [6]) | Activity (Bacillus cereus [7]) | Activity (Bacillus pumilus [8]) | Activity (Priestia megaterium) | Activity [9] | Activity (Escherichia coli) | Activity (Proteus mirabilis) | Activity (Salmonella) | Activity (Pseudomonas aeruginosa) | Activity (Candida albicans) |
| --- | --- | --- | --- | --- | --- | --- | --- | --- | --- | --- | --- | --- | --- | --- | --- | --- | --- | --- | --- | --- |
| C=C(C)[C@@H]1CC[C@]2(C(=O)O)CC[C@]3(C)[C@@H](CC[C@@H]4[C@@]5(C)CCC(=O)C(C)(C)[C@@H]5[C@H](O)C[C@]43C)[C@@H]12 | 35 (≈ 74.4 µM) | 25 (≈ 53.1 µM) | 20 (≈ 42.5 µM) | > 10 | > 10 | > 10 |  |  |  |  |  |  |  |  |  |  |  |  |  |  |
| CC(C)[C@@H]1CC[C@]2(C)CC[C@]3(C)[C@@H](CC[C@@H]4[C@@]5(C)CC[C@H](OC(=O)/C=C/c6ccc(O)c(O)c6)C(C)(C)[C@@H]5CC[C@]43C)[C@@H]12 |  |  |  | > 10 | > 10 | > 10 | inactive | inactive | inactive | inactive | inactive | inactive | inactive | inactive | inactive | inactive | inactive | inactive | inactive | inactive |
| C=C(C)[C@@H]1CC[C@]2(C)CC[C@]3(C)[C@@H](C[C@@H](O)[C@@H]4[C@@]5(C)[C@H](O)C[C@H](O)C(C)(C)[C@@H]5CC[C@]43C)[C@@H]12 [NEPETICIN] |  |  |  | < 10 | < 10 | < 10 | inactive | inactive | inactive | inactive | inactive | inactive | inactive | inactive | inactive | inactive | inactive | inactive | inactive | inactive |
| C=C(C)[C@@H]1CC[C@]2(CO)CC[C@]3(C)[C@H](C[C@@H](O)[C@@H]4[C@@]5(C)CC[C@@H](O)C(C)(C)[C@@H]5CC[C@]43C)[C@@H]12 |  |  |  | > 10 | > 10 | > 10 | inactive | inactive | inactive | inactive | inactive | inactive | inactive | inactive | inactive | inactive | inactive | inactive | inactive | inactive |
| C=C(C)[C@@H]1CC[C@@]2(C)[C@H]1[C@@H]1CC[C@@H]3[C@@]4(C)CCC(=O)C(C)(C)[C@@H]4[C@H](O)C[C@@]3(C)[C@]1(C)C[C@@H]2O [RESINONE] |  |  |  | > 10 | > 10 | > 10 | inactive | inactive | inactive | inactive | inactive | inactive | inactive | inactive | inactive | inactive | inactive | inactive | inactive | inactive |
| CC(=O)[C@@H]1CC[C@]2(CO)CC[C@]3(C)[C@@H](CC[C@@H]4[C@@]5(C)CC[C@H](O)C(C)(C)[C@@H]5CC[C@]43C)[C@@H]12 [MESSAGENIN] |  |  |  | > 10 | > 10 | > 10 | inactive | inactive | inactive | inactive | inactive | inactive | inactive | inactive | inactive | inactive | inactive | inactive | inactive | inactive |
| C=C(C)[C@@H]1CC[C@]2(C)CC[C@]3(C)[C@@H](CC[C@@H]4[C@@]5(C)C=CC(=O)C(C)(C)[C@@H]5CC[C@]43C)[C@@H]12 [GLOCHIDONE] |  |  |  | > 10 | > 10 | > 10 | inactive | inactive | inactive | inactive | inactive | inactive | inactive | inactive | inactive | inactive | inactive | inactive | inactive | inactive |
| C=C(CO)[C@@H]1CC[C@]2(CO)CC[C@]3(C)[C@@H](CC[C@@H]4[C@@]5(C)CCC(=O)C(C)(C)[C@@H]5CC[C@]43C)[C@@H]12 |  |  |  | 4 (≈ 8.76 µM) | 7.1 (≈ 15.5 µM) | > 10 | inactive | inactive | inactive | inactive | inactive | inactive | inactive | inactive | inactive | inactive | inactive | inactive | inactive | inactive |
| C=C(C)[C@@H]1CC[C@]2(C)CC[C@]3(C)[C@@H](C[C@@H](O)[C@@H]4[C@@]5(C)CCC(=O)C(C)(C)[C@@H]5CC[C@]43C)[C@@H]12 [RIGIDENOL] |  |  |  | > 10 | > 10 | > 10 | inactive | inactive | inactive | inactive | inactive | inactive | inactive | inactive | inactive | inactive | inactive | inactive | inactive | inactive |
| C=C(C)[C@@H]1CC[C@]2(CO)CC[C@]3(C)[C@H](CC[C@@H]4[C@@]5(C)CC[C@@H](O)C(C)(C)[C@@H]5CC[C@]43C)[C@@H]12 [3-EPI-BETULIN] |  |  |  | > 10 | > 10 | > 10 | inactive | inactive | inactive | inactive | inactive | inactive | inactive | inactive | inactive | inactive | inactive | inactive | inactive | inactive |
